inhibition, MIC and IC50 data for 35 compounds are collected here from ChEMBL document CHEMBL1156888, “The first low microM SecA inhibitors” (Bioorg Med Chem, 2010).

In general, IC50 refers to the midpoint of a concentration-inhibition curve.

The source made the active and inactive calls. No cut-off for these calls is given here.

Assay [1] concerns Escherichia coli. The assay is described as follows: Inhibition of Escherichia coli SecA N-terminal fragment EcN68 assessed as phosphate release at 100 uM by Malachite green assay. The gist of the method: (§1)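 ATPase of truncated E. coli SecA N68 (lacks C-terminal regulatory domain), 2.25 µg per reaction, with 2 mM ATP in 50 mM Tris-HCl pH 7.6, 20 mM KCl, 20 mM NH4Cl, 1 mM DTT, 2 mM Mg(OAc)2, 10% DMSO. Run at 40 °C for 20 min, stopped with malachite green then citric acid, 40 min at room temperature, A660 read. Activity remaining expressed as percent of compound-free control. At least triplicate, SEM.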

For assay [2], the system named is Escherichia coli. Nature of the assay: Inhibition of Escherichia coli SecA N-terminal fragment EcN68 assessed as phosphate release at 30 uM by Malachite green assay. In a few lines: as §1
For assay [3], the system named is Escherichia coli. Nature of the assay: Inhibition of Escherichia coli SecA N-terminal fragment EcN68 assessed as phosphate release at 5 uM by Malachite green assay. The gist of the method: as §1
For assay [4], the system named is Escherichia coli. Nature of the assay: Antimicrobial activity against permeability mutant Escherichia coli NR698 after 10 to 12 hrs. The class given is functional, organism-based. In a few lines: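 Outer-membrane-permeable MC4100 imp4213 mutant; log-phase cells (OD600 ~0.5–1.0) diluted to OD600 0.05, compounds added from 100% DMSO stocks, cultures with 5% DMSO final, shaken at 37 °C, 1050 rpm, 10–12 h.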

Assay [5] has as its system Escherichia coli. The assay is described as follows: Antimicrobial activity against wild type Escherichia coli MC4100 after 10 to 12 hrs. The class given is functional, organism-based. The gist of the method:
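E. coli K-12 wild-type strain MC4100. Log-phase cells (OD600 ~0.5 to 1.0) diluted to OD600 0.05, compounds added from 100% DMSO stocks, final 5% DMSO. Cultured with shaking at 37 °C, 1050 rpm, for 10 to 12 h.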

Assay [6] is described as follows: Inhibition of Escherichia coli full length SecA assessed as phosphate release by Malachite green assay. In a few lines:
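Full-length SecA (5 µg) in 50 µL with 2 mM ATP, 50 mM Tris-HCl pH 7.6, 20 mM KCl, 20 mM NH4Cl, 1 mM DTT, 2 mM Mg(OAc)2, 10% DMSO; 40 °C, 40 min. Stopped with malachite green then 34% citric acid; 40 min room temperature, A660. Activity as percent of no-compound controls; at least triplicate.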

Assay [7] in a line: Inhibition of Escherichia coli SecA N-terminal fragment EcN68 assessed as phosphate release by Malachite green assay. The gist of the method: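 Truncated SecA lacking the C-terminal regulatory domain (2.25 µg) in 50 µL with 2 mM ATP, 50 mM Tris-HCl pH 7.6, 20 mM KCl, 20 mM NH4Cl, 1 mM DTT, 2 mM Mg(OAc)2, 10% DMSO; 40 °C, 20 min. Stopped with malachite green then 34% citric acid; 40 min room temperature, A660. Percent remaining ATPase versus no-compound controls; at least triplicate.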

For `Cc1onc(-c2c(Cl)cccc2Cl)c1C(=O)Nc1cccc(Cl)c1`, in the assay with Escherichia coli [1], the inhibition entry was “inactive”.

With `Cc1onc(-c2c(Cl)cccc2Cl)c1C(=O)Nc1ccccc1F`, the inhibition entry with Escherichia coli [1] is “inactive”.

In the case of `Cc1onc(-c2c(Cl)cccc2Cl)c1C(=O)NC1CCC(C)CC1` (stereo not drawn), in the assay on Escherichia coli [1], the inhibition entry is “inactive”. As for `Cc1cccc(NC(=O)c2c(-c3c(Cl)cccc3Cl)noc2C)c1`, in the assay with Escherichia coli [1], the inhibition entry was “inactive”. For `Cc1onc(-c2c(Cl)cccc2Cl)c1C(=O)NCc1ccccc1Br`, the inhibition result in the assay on Escherichia coli [1] was “inactive”. With `N#Cc1c(-c2cccc3ccccc23)nc(SCc2ccccc2)[nH]c1=O`, in the assay with Escherichia coli [2], the inhibition entry is “Active”.

`O=[N+]([O-])c1cccc2oc(SCc3ccc(CSc4nc5c([N+](=O)[O-])cccc5o4)cc3)nc12`: the inhibition entry in the assay on Escherichia coli [1] is “Active”. Consider `Clc1ccc2oc(SCc3ccc(CSc4nc5cc(Cl)ccc5o4)cc3)nc2c1`, for which the inhibition result with Escherichia coli [1] is “Active”. On to `CCc1ccc(C2=NC(SCc3ccc(CSc4nc(-c5ccc(CC)cc5)c(C#N)c(=O)[nH]4)cc3)=NC(=O)C2C#N)cc1` (stereo not drawn), for which the inhibition result in the assay with Escherichia coli [1], with Escherichia coli [2] and in the assay on Escherichia coli [3] was “Active” each time. For `c1ccc2oc(SCc3ccc(CSc4nc5ccccc5o4)cc3)nc2c1`, the inhibition entry in the assay on Escherichia coli [1] is “Active”. On to `Cc1onc(-c2c(F)cccc2Cl)c1C(=O)Nc1ccc(Sc2ccccc2)nc1Sc1ccccc1`, for which, in the assay with Escherichia coli [1], the inhibition result was “Active”. For the compound `Cc1onc(-c2c(Cl)cccc2Cl)c1C(=O)N1CCCCC1`, the inhibition entry in the assay with Escherichia coli [1] is “inactive”. Regarding `CC(C)c1ccc(-c2nc(SCc3ccccc3)[nH]c(=O)c2C#N)cc1`, the inhibition result with Escherichia coli [2] is “Active”. Consider `CCc1ccc(-c2nc(SCc3ccccc3)[nH]c(=O)c2C#N)cc1`, for which the inhibition entry with Escherichia coli [2] is “Active”. On to `Cc1ccc2oc(SCc3ccc(CSc4nc5cc(C)ccc5o4)cc3)nc2c1`, for which the inhibition entry in the assay on Escherichia coli [1] is “Active”. For `N#Cc1c(-c2cccc3ccccc23)nc(SCc2ccc(CSC3=NC(=O)C(C#N)C(c4cccc5ccccc45)=N3)cc2)[nH]c1=O` (stereo not drawn), the inhibition entry in the assay with Escherichia coli [1], in the assay with Escherichia coli [2] and in the assay on Escherichia coli [3] was “Active” each time. For the compound `Cc1ccc(NC(=O)c2c(-c3c(Cl)cccc3Cl)noc2C)c(C)c1`, the inhibition result with Escherichia coli [1] was “inactive”. The same measure, in the same setting: the same measure for `Cc1onc(-c2c(Cl)cccc2Cl)c1C(=O)Nc1ccc(F)c(Cl)c1`: “inactive”.

On to `Cc1ccc(C2=NC(SCc3ccc(CSc4nc(-c5ccc(C)cc5)c(C#N)c(=O)[nH]4)cc3)=NC(=O)C2C#N)cc1` (stereo not drawn), for which the inhibition entry in the assay on Escherichia coli [1], in the assay with Escherichia coli [2] and with Escherichia coli [3] was “Active” throughout. For the compound `O=[N+]([O-])c1ccc2oc(SCc3ccc(CSc4nc5cc([N+](=O)[O-])ccc5o4)cc3)nc2c1`, the inhibition entry in the assay on Escherichia coli [1] is “Active”. In the case of `Clc1ccc2nc(SCc3ccc(CSc4nc5ccc(Cl)cc5s4)cc3)sc2c1`, the inhibition result with Escherichia coli [1] was “Active”.

`Cc1onc(-c2c(Cl)cccc2Cl)c1C(=O)NC1CCCCC1`: the inhibition result in the assay on Escherichia coli [1] was “inactive”. In the case of `N#Cc1c(-c2ccc(-c3ccccc3)cc2)nc(SCc2ccccc2)[nH]c1=O`, in the assay with Escherichia coli [2], the inhibition result was “Active”. In the assay with Escherichia coli [4], the MIC entry was “Active”. Moreover, the MIC result in the assay on Escherichia coli [5] was “inactive”.

`N#Cc1c(-c2ccc(Br)cc2)nc(SCc2ccccc2)[nH]c1=O`: the inhibition result with Escherichia coli [2] is “Active”.

Take `Cc1onc(-c2c(Cl)cccc2Cl)c1C(=O)N1CCOCC1`: the inhibition result in the assay with Escherichia coli [1] was “inactive”. On to `N#Cc1c(-c2ccccc2)nc(SCc2ccc(CSC3=NC(=O)C(C#N)C(c4ccccc4)=N3)cc2)[nH]c1=O` (stereo not drawn), for which the inhibition result in the assay with Escherichia coli [1] and in the assay on Escherichia coli [2] was “Active” throughout. Take `Cc1cc(NC(=O)c2c(-c3c(Cl)cccc3Cl)noc2C)ccc1Br`: the inhibition result in the assay with Escherichia coli [1] is “inactive”. `CC(C)c1ccc(C2=NC(SCc3ccc(CSc4nc(-c5ccc(C(C)C)cc5)c(C#N)c(=O)[nH]4)cc3)=NC(=O)C2C#N)cc1` (stereo not drawn): the inhibition entry with Escherichia coli [1], in the assay with Escherichia coli [2] and with Escherichia coli [3] was “Active” in each case. With `Cc1onc(-c2c(Cl)cccc2Cl)c1C(=O)NCc1cccc(Br)c1`, in the assay with Escherichia coli [1], the inhibition result was “inactive”. On to `N#Cc1c(-c2ccc(Br)cc2)nc(SCc2ccc(CSC3=NC(=O)C(C#N)C(c4ccc(Br)cc4)=N3)cc2)[nH]c1=O` (stereo not drawn), for which the inhibition result with Escherichia coli [1], with Escherichia coli [2] and in the assay on Escherichia coli [3] was “Active” each time. Further, the IC50 in assay [6] came to 20 µM; in assay [7] it was 2 µM. As for `Cc1ccccc1NC(=O)c1c(-c2c(Cl)cccc2Cl)noc1C`, the inhibition entry in the assay on Escherichia coli [1] is “inactive”. Besides, the IC50 in assay [6] is 60 µM. As for `COc1ccc(C2=NC(SCc3ccc(CSc4nc(-c5ccc(OC)cc5)c(C#N)c(=O)[nH]4)cc3)=NC(=O)C2C#N)cc1` (stereo not drawn), the inhibition result with Escherichia coli [1] and with Escherichia coli [2] was “Active” throughout. Turning to `N#Cc1c(-c2ccc(-c3ccccc3)cc2)nc(SCc2ccc(CSC3=NC(=O)C(C#N)C(c4ccc(-c5ccccc5)cc4)=N3)cc2)[nH]c1=O` (stereo not drawn), the inhibition result in the assay with Escherichia coli [1], with Escherichia coli [2] and with Escherichia coli [3] was “Active” in each case. The IC50 in assay [6] turned out to be 50 µM; in assay [7], 2 µM. Further, the MIC result with Escherichia coli [5] was “inactive”. `Cc1cccc(C2=NC(SCc3ccc(CSc4nc(-c5cccc(C)c5)c(C#N)c(=O)[nH]4)cc3)=NC(=O)C2C#N)c1` (stereo not drawn): the inhibition entry in the assay with Escherichia coli [1] and with Escherichia coli [2] was “Active” throughout. With `Cc1onc(-c2c(Cl)cccc2Cl)c1C(=O)N1CCSCC1`, the inhibition entry in the assay with Escherichia coli [1] is “inactive”.
